From ChEMBL document CHEMBL1145908 (J Med Chem, 2003)
Active and inactive are the calls of the source. The calls are words filed in the database; no cut-off is given here. Residues, ends and D or L forms follow the SMILES beside them. *: point of attachment. X1 = CC(C)CCC[C@@H](C)[C@H]1CCC2C3CC=C4C[C@H](SC[C@@H]5CCN6CC[C@@H](CSCC(=O)*)NC6=N5)CC[C@]4(C)C3CC[C@@]21C; X3 = CC(C)(C)[Si](OC[C@@H]1CCN2CC[C@@H](COC(=O)CCCCC(=O)*)NC2=N1)(c1ccccc1)c1ccccc1; X5 = CC(C)(C)[Si](OC[C@@H]1CCN2CC[C@@H](CNC(=O)CCCCC(=O)*)NC2=N1)(c1ccccc1)c1ccccc1; X2 = CC(C)(C)[Si](OCC1CCN2CCC(CSCC(=O)*)NC2=N1)(c1ccccc1)c1ccccc1; X4 = O=C(CCCCC(=O)*)OC[C@@H]1CCN2CC[C@@H](CO)N=C2N1; X6 = O=C(CCCCC(=O)*)NC[C@@H]1CCN2CC[C@@H](CO)N=C2N1; OBn = c1ccc(CO*)cc1; Bn = c1ccc(C*)cc1

Experiments:
[1] = molecular target: Human immunodeficiency virus type 1 protease (Human immunodeficiency virus 1) (UniProt Q72874); assay: Dimerization inhibition against HIV-1 Protease
Method in brief: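 Recombinant HIV-1 PR expressed in E. coli (pET9c-PR). Hydrolysis of DABCYL-γ-abu-[…]EDANS (5.2 μM) was followed by fluorescence (ex 340/em 490 nm) in 100 mM sodium acetate, 1 mM EDTA, 1 M NaCl, pH 4.7, 30 °C, with 3% DMSO final. Initial rates were taken at ≥7 enzyme levels (1.88–28 nM) per inhibitor concentration. Kic/Kid were obtained by Zhang's method from [E]0/√vi vs √vi plots.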

[2] = molecular target: Human immunodeficiency virus type 1 protease (Human immunodeficiency virus 1, UniProt Q72874); assay: In vitro inhibitory activity against HIV-1 Protease
Method in brief: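 Recombinant HIV-1 PR expressed in E. coli (pET9c-PR). Fluorogenic DABCYL-γ-abu-[…]EDANS substrate 5.2 μM, enzyme 7.5 nM, in 100 mM sodium acetate, 1 mM EDTA, 1 M NaCl, pH 4.7, 30 °C, 3% DMSO final. Fluorescence read at ex 340/em 490 nm. IC50 fitted from % inhibition across 0.5–28 μM inhibitor. Ki derived by Zhang's method using 1.88–28 nM enzyme.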

[3] = molecular target: Human immunodeficiency virus type 1 protease (Human immunodeficiency virus 1) (UniProt Q72874); assay: Competitive inhibition against HIV-1 Protease
[4] = molecular target: Human immunodeficiency virus type 1 protease (Human immunodeficiency virus 1) (UniProt Q72874); assay: Inhibitory activity against HIV-1 Protease at 14 uM
[5] = molecular target: Human immunodeficiency virus type 1 protease (Human immunodeficiency virus 1) (UniProt Q72874); assay: Inhibitory activity against HIV-1 Protease at 28 uM
[6] = molecular target: Human immunodeficiency virus type 1 protease (Human immunodeficiency virus 1) (UniProt Q72874); assay: In vitro inhibitory activity against HIV-1 Protease; No inhibition

Compound	Kid [1]	IC50 [2]	also measured
CC(C)CCC[C@@H](C)[C@H]1CCC2C3CC=C4C[C@H](SC[C@@H]5CCN6CC[C@@H](CSCC(=O)NCC(=O)N[C@@H](C)C(=O)N[C@H](C(=O)N[C@@H](CC(C)C)C(=O)N[C@@H](CC(N)=O)C(=O)N[C@@H](Cc7ccccc7)C(=O)OCc7ccccc7)[C@@H](C)OCc7ccccc7)NC6=N5)CC[C@]4(C)C3CC[C@@]21C (some centres undefined) (X1-GAT(Bn)LNF-OBn)	0.4 µM	3 µM	Kic [3]: 0.4 µM
CC[C@H](C)[C@H](NC(=O)[C@H](C)NC(=O)CSCC1CCN2CCC(CO[Si](c3ccccc3)(c3ccccc3)C(C)(C)C)N=C2N1)C(=O)N[C@H](C(=O)N[C@@H](CC(C)C)C(=O)N[C@@H](Cc1c[nH]c2ccccc12)C(=O)OC)[C@@H](C)OCc1ccccc1 (some centres undefined) (X2-AIT(Bn)LW-OMe)	6.5 µM	5 µM	
CC(C)C[C@H](NC(=O)[C@@H](NC(=O)[C@H](C)NC(=O)CNC(=O)CSCC1CCN2CCC(CO[Si](c3ccccc3)(c3ccccc3)C(C)(C)C)N=C2N1)[C@@H](C)OCc1ccccc1)C(=O)N[C@@H](CC(N)=O)C(=O)N[C@@H](Cc1ccccc1)C(=O)O (some centres undefined) (X2-GAT(Bn)LNF-OH)		11 µM	
CC[C@H](C)[C@H](NC(=O)CNC(=O)CSCC1CCN2CCC(CO[Si](c3ccccc3)(c3ccccc3)C(C)(C)C)N=C2N1)C(=O)N[C@@H](COCc1ccccc1)C(=O)N[C@@H](Cc1ccc(OCc2ccccc2)cc1)C(=O)N[C@@H](CC(N)=O)C(=O)N[C@@H](CC(C)C)C(=O)OC (some centres undefined) (X2-GIS(Bn)Y(Bn)NL-OMe)	0.29 µM	3.3 µM	
CC[C@H](C)[C@H](NC(=O)CNC(=O)CSCC1CCN2CCC(CO[Si](c3ccccc3)(c3ccccc3)C(C)(C)C)N=C2N1)C(=O)N[C@@H](CO)C(=O)N[C@@H](Cc1ccc(O)cc1)C(=O)N[C@@H](CC(N)=O)C(=O)N[C@@H](CC(C)C)C(=O)OC (some centres undefined) (X2-GISYNL-OMe)		5 µM	Kic [3]: 6 µM
COC(=O)[C@H](Cc1ccccc1)NC(=O)[C@H](CC(N)=O)NC(=O)[C@H](CC(C)C)NC(=O)[C@@H](NC(=O)[C@H](C)NC(=O)CCCCC(=O)OC[C@@H]1CCN2CC[C@@H](CO[Si](c3ccccc3)(c3ccccc3)C(C)(C)C)N=C2N1)[C@@H](C)O (X3-ATLNF-OMe)	0.55 µM	1.9 µM	
COC(=O)[C@H](Cc1ccccc1)NC(=O)[C@H](CC(N)=O)NC(=O)[C@H](CC(C)C)NC(=O)[C@@H](NC(=O)[C@H](C)NC(=O)CCCCC(=O)OC[C@@H]1CCN2CC[C@@H](CO)N=C2N1)[C@@H](C)O (X4-ATLNF-OMe)			inhibition [4]: 28%
COC(=O)[C@H](Cc1ccccc1)NC(=O)[C@H](CC(N)=O)NC(=O)[C@H](CC(C)C)NC(=O)[C@@H](NC(=O)[C@H](C)NC(=O)CCCCC(=O)NC[C@@H]1CCN2CC[C@@H](CO[Si](c3ccccc3)(c3ccccc3)C(C)(C)C)N=C2N1)[C@@H](C)O (X5-ATLNF-OMe)			inhibition [5]: 28%
COC(=O)[C@H](Cc1ccccc1)NC(=O)[C@H](CC(N)=O)NC(=O)[C@H](CC(C)C)NC(=O)[C@@H](NC(=O)[C@H](C)NC(=O)CCCCC(=O)NC[C@@H]1CCN2CC[C@@H](CO)N=C2N1)[C@@H](C)O (X6-ATLNF-OMe)			NI [6]: inactive
CC(C)C[C@H](NC(=O)[C@@H](NC(=O)[C@H](C)NC(=O)CNC(=O)CSCC1CCN2CCC(CO[Si](c3ccccc3)(c3ccccc3)C(C)(C)C)N=C2N1)[C@@H](C)OCc1ccccc1)C(=O)N[C@@H](CC(N)=O)C(=O)N[C@@H](Cc1ccccc1)C(=O)OCc1ccccc1 (stereo in doubt; 6 (S,S)) [listing 1 of 2 here]		1.6 µM	
CC(C)C[C@H](NC(=O)[C@@H](NC(=O)[C@H](C)NC(=O)CNC(=O)CSCC1CCN2CCC(CO[Si](c3ccccc3)(c3ccccc3)C(C)(C)C)N=C2N1)[C@@H](C)OCc1ccccc1)C(=O)N[C@@H](CC(N)=O)C(=O)N[C@@H](Cc1ccccc1)C(=O)OCc1ccccc1 (stereo in doubt; 6 (S,S)) [listing 2 of 2 here]	0.15 µM		
CC(C)C[C@H](NC(=O)[C@@H](NC(=O)[C@H](C)NC(=O)CNC(=O)CSCC1CCN2CCC(CO[Si](c3ccccc3)(c3ccccc3)C(C)(C)C)N=C2N1)[C@@H](C)OCc1ccccc1)C(=O)N[C@@H](CC(N)=O)C(=O)N[C@@H](Cc1ccccc1)C(=O)OCc1ccccc1 (stereo in doubt; 6'(R,R)) [listing 1 of 2 here]		2 µM	
CC(C)C[C@H](NC(=O)[C@@H](NC(=O)[C@H](C)NC(=O)CNC(=O)CSCC1CCN2CCC(CO[Si](c3ccccc3)(c3ccccc3)C(C)(C)C)N=C2N1)[C@@H](C)OCc1ccccc1)C(=O)N[C@@H](CC(N)=O)C(=O)N[C@@H](Cc1ccccc1)C(=O)OCc1ccccc1 (stereo in doubt; 6'(R,R)) [listing 2 of 2 here]	0.15 µM		
